Reference: ChEMBL document CHEMBL3351782, “Synthesis and biological evaluation of glaucocalyxin A derivatives as potential anticancer agents” (Eur J Med Chem, 2014)
pIC50: −log10 of the molar value.

Experiments:
[1] = Chemical stability in 10 mM pH 7.4 PBS buffer assessed as parent compound remaining at 1 uM at 37 degC after 24 hrs by HPLC method; type: physicochemical; details: read-out: Stability
How it was run: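 DMSO stock was diluted into pre-warmed 10 mM PBS, pH 7.4, with 1% v/v DMSO final, and incubated at 37 °C. Aliquots were taken at set times and injected directly onto reversed-phase HPLC (ODS column, water + 0.1% TFA eluent, external standard). The result is percent parent remaining after 24 h, mean ± SD, n = 3.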

KB [2] = experiment: Induction of apoptosis in human KB cells assessed as viable cells level at 20 uM after 48 hrs by Annexin V and propidium iodide staining based flow cytometry (reference value: 87.4%); type: functional
How it was run: (§1)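 KB cells were plated in 6-well plates at 2.5 × 10^5 cells/mL and treated for 48 h. Adherent and floating cells were pooled, washed twice in PBS and stained with Annexin V and PI in binding buffer for 20 min at room temperature. Samples were read immediately on a FACSCalibur; untreated cells served as control. Values are means ± SE of at least three independent experiments.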

KB [3] = experiment: Induction of apoptosis in human KB cells assessed as late apoptotic cells level at 20 uM after 48 hrs by Annexin V and propidium iodide staining based flow cytometry (reference value: 2.26%); type: functional; how it was run: as §1
KB [4] = experiment: Induction of apoptosis in human KB cells assessed as necrotic cells level at 20 uM after 48 hrs by Annexin V and propidium iodide staining based flow cytometry (reference value: 3.23%); type: functional; how it was run: as §1
KB [5] = experiment: Induction of apoptosis in human KB cells assessed as viable cells level at 10 uM after 48 hrs by Annexin V and propidium iodide staining based flow cytometry (reference value: 87.4%); type: functional; how it was run: as §1
KB [6] = experiment: Induction of apoptosis in human KB cells assessed as viable cells level at 5 uM after 48 hrs by Annexin V and propidium iodide staining based flow cytometry (reference value: 87.4%); type: functional; how it was run: as §1
KB [7] = experiment: Antiproliferative activity against human KB cells after 48 hrs by MTT assay; type: functional, cell-based
How it was run: (§2)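 Cells were seeded at 3 × 10^3 per well and exposed 24 h later, while growing exponentially, to compounds at final concentrations of 1.25 to 40 for 48 h. MTT (5 mg/mL in PBS) was then added for 6 h. The medium was aspirated, the formazan dissolved in DMSO and absorbance read at 570 nm. Survival is relative to untreated cells; IC50 comes from triplicate wells in at least three independent experiments.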

[8] = Antiproliferative activity against human SMMC7721 cells after 48 hrs by MTT assay; type: functional, cell-based; details: SMMC-7721, 48 h; how it was run: as §2
KB [9] = experiment: Induction of apoptosis in human KB cells assessed as late apoptotic cells level at 10 uM after 48 hrs by Annexin V and propidium iodide staining based flow cytometry (reference value: 2.26%); type: functional; how it was run: as §1
KB [10] = experiment: Induction of apoptosis in human KB cells assessed as late apoptotic cells level at 5 uM after 48 hrs by Annexin V and propidium iodide staining based flow cytometry (reference value: 2.26%); type: functional; how it was run: as §1
KB [11] = experiment: Induction of apoptosis in human KB cells assessed as necrotic cells level at 5 uM after 48 hrs by Annexin V and propidium iodide staining based flow cytometry (reference value: 3.23%); type: functional; how it was run: as §1
A549 = experiment: Antiproliferative activity against human A549 cells after 48 hrs by MTT assay; type: functional, cell-based; details: A549, 48 h; how it was run: as §2
[12] = Antiproliferative activity against human SGC7901 cells after 48 hrs by MTT assay; type: functional, cell-based; details: SGC-7901, 48 h; how it was run: as §2
KB [13] = experiment: Prodrug conversion in human KB cells lysates assessed as formation of cysteine conjugates at 500 uM in presence of 10 mM cysteine by LC-HRMS method; type: ADME, cell-based, Lysate
How it was run: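 KB cells (5 × 10^6) were lysed by freeze/thaw. DMSO stock prepared just before use was added to lysate already containing cysteine, with DMSO matched in controls, and incubated at 37 °C. Aliquots taken at 30 min and 1 h were mixed with two volumes of acetonitrile and centrifuged (4 °C, 10,000 g, 10 min). They were analysed by LC-HRMS in positive mode using a water + 0.1% formic acid/methanol gradient.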

KB [14] = experiment: Induction of apoptosis in human KB cells assessed as early apoptotic cells level at 5 uM after 48 hrs by Annexin V and propidium iodide staining based flow cytometry (reference value: 7.08%); type: functional; how it was run: as §1
KB [15] = experiment: Induction of apoptosis in human KB cells assessed as necrotic cells level at 10 uM after 48 hrs by Annexin V and propidium iodide staining based flow cytometry (reference value: 3.23%); type: functional; how it was run: as §1
[16] = Antiproliferative activity against human HL7702 cells after 48 hrs by MTT assay; type: cell-based; details: L02, 48 h; how it was run: as §2
KB [17] = experiment: Induction of apoptosis in human KB cells after 48 hrs by Annexin V and propidium iodide staining based flow cytometry; type: functional, cell-based; how it was run: as §1
[18] = Antiproliferative activity against human HL60 cells after 48 hrs by MTT assay; type: functional, cell-based; details: HL-60, 48 h; how it was run: as §2
KB [19] = experiment: Induction of apoptosis in human KB cells assessed as early apoptotic cells level at 10 uM after 48 hrs by Annexin V and propidium iodide staining based flow cytometry (reference value: 7.08%); type: functional; how it was run: as §1
KB [20] = experiment: Induction of apoptosis in human KB cells assessed as early apoptotic cells level at 20 uM after 48 hrs by Annexin V and propidium iodide staining based flow cytometry (reference value: 7.08%); type: functional; how it was run: as §1
KB [21] = experiment: Retention time of the compound in human KB cells lysates treated with 500 uM in presence of 10 mM cysteine by LC-HRMS method
[22] = Stability in 80% rat plasma assessed as parent compound remaining at 1 uM at 37 degC after 24 hrs by HPLC method; type: ADME, cell-free; details: read-out: Stability
How it was run: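 Thawed rat plasma was diluted to 80% v/v with 0.1 M PBS, pH 7.4. Compound was spiked from DMSO stock (1% v/v DMSO final) and held at 37 °C. Aliquots were quenched with two volumes of acetonitrile and centrifuged at 4 °C, 10,000 g, 10 min. Supernatants were run on HPLC with external standard; the result is percent parent remaining at 24 h, mean ± SD, n = 3.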

B16 = experiment: Antiproliferative activity against mouse B16 cells after 48 hrs by MTT assay; type: functional, cell-based; details: B16, 48 h; how it was run: as §2

remaining at 24 h, 1 µM [1]: 109%
pIC50 (KB [7]): 5.19
pIC50 (A549): 5.12
Retention_time (KB [13]): 2.42 min
Retention_time (KB [21]): 5.75 min
remaining at 24 h, 1 µM [22]: 24.2%
pIC50 (B16): 5.32
SMILES: C=C1C(=O)[C@@]23[C@H](O)C[C@@H]4C(C)(C)C(=O)CC[C@@]4(C)[C@@H]2CC[C@@H]1[C@H]3O [GLAUCOCALYXIN A]
Activity (KB [2]): 43.9%
Activity (KB [3]): 19%
Activity (KB [4]): 3.59%
Activity (KB [5]): 76.1%
Activity (KB [6]): 80.6%
pIC50 [8]: 5.09
Activity (KB [9]): 6.89%
Activity (KB [10]): 3.69%
Activity (KB [11]): 4.95%
pIC50 [12]: 4.93
Activity (KB [14]): 10.7%
Activity (KB [15]): 2.69%
pIC50 [16]: 5.06
Activity (KB [17]): Dose-dependent effect
pIC50 [18]: 5.26
Activity (KB [19]): 14.3%
Activity (KB [20]): 33.4%
